Assay [1] relates to L1210. Description: Uptake of a initial concentration of 100 ug/mL of compound in medium by L1210 cells after 10 min expressed as drug concentration in cells. The settings on record: Mus musculus. The assay is classed as functional, cell-based. The procedure, abridged: (§1)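 Cultured L1210 leukemia cells were incubated with drug in medium for set times. Cells were then washed in phosphate buffered saline and lysed by sonication in distilled water. Drug in the lysate was measured by HPLC on a short C18 column with methanol-water (65:35), against a peak-height standard curve that was linear over the range. Experiments were run in duplicate.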

For assay [2], the system named is L1210. The assay can be described thus: Uptake of a initial concentration of 100 ug/mL of compound in medium by L1210 cells after 30 min expressed as drug concentration in cells. The settings on record: Mus musculus. The assay is classed as functional, cell-based. The gist of the method: as §1
Assay [3] deals with L1210. The assay can be described thus: Uptake of a initial concentration of 100 ug/mL of compound in medium by L1210 cells after 60 min expressed as drug concentration in cells. The assay is classed as functional, cell-based. The settings on record: Mus musculus. The procedure, abridged: as §1
The subject of assay [4] is L1210. The assay can be described thus: Uptake of a initial concentration of 10 ug/mL of compound in medium by L1210 cells after 30 min expressed as drug concentration in cells. The settings on record: Mus musculus. The assay is classed as functional, cell-based. The gist of the method:
as §1

Assay [5] has as its system L1210. Description: Uptake of a initial concentration of 10 ug/mL of compound in medium by L1210 cells after 60 min expressed as drug concentration in cells. The assay is classed as functional, cell-based. The settings on record: Mus musculus. The procedure, abridged: as §1
Assay [6] deals with L1210. The assay can be described thus: Inhibition of L1210 leukemia cells, after exposure to compound for period of 1 hr. The assay is classed as functional. As to conditions: Mus musculus, L1210, 1 h; read-out: ID50 (the source's name). The gist of the method:
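Soft-agar colony-forming assay using L1210 murine lymphocytic leukemia cells at 4×10^4/mL. Drug exposure was either 1 h or continuous, with continuous dosing done by adding drug to the final plating medium (RPMI 1640, 10% fetal bovine serum, 1% penicillin/streptomycin, 0.3% agar). Read-out is percent survival of colony-forming cells, as the mean of six values (three plates in each of two experiments). ID50 is given as molar concentration.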

Assay [7] concerns L1210. The assay can be described thus: Uptake of a initial concentration of 10 ug/mL of compound in medium by L1210 cells after 10 min expressed as drug concentration in cells. The settings on record: Mus musculus. The assay is classed as functional, cell-based. The gist of the method:
as §1

For assay [8], the system named is L1210. The assay can be described thus: The compound was evaluated for survival of L1210 cells, when compound was exposed for a period of 1 hr 1X (10e -5)M conc. The assay is classed as functional, Mus musculus. The gist of the method:
(§2)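 L1210 murine lymphocytic leukemia cells at 4×10^4/mL were exposed to drug for 1 h and then cloned in soft agar. The plating medium was RPMI 1640 with 10% fetal bovine serum, 1% penicillin-streptomycin and 0.3% agar. Read-out was percent survival of colony-forming cells, taken as the mean of six values (three plates in each of two experiments).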

For assay [9], the system named is L1210. Description: The compound was evaluated for survival of L1210 cells, when compound was exposed for a period of 1 hr 1X (10e -6)M conc. The assay is classed as functional, Mus musculus. The procedure, abridged: as §2
The subject of assay [10] is L1210. Description: The compound was evaluated for survival of L1210 cells, when compound was exposed for a period of 1 hr 1X (10e -7)Mconc. The assay is classed as functional, Mus musculus. The gist of the method: as §2
Assay [11] deals with L1210. The assay can be described thus: The compound was evaluated for survival of L1210 cells, when compound was exposed for a period of 1 hr 5*(10e -5)M conc. The assay is classed as functional, Mus musculus. The procedure, abridged: as §2
For assay [12], the system named is L1210. Description: The compound was evaluated for survival of L1210 cells, when compound was exposed for a period of […] 1X (10e -7)M conc. The assay is classed as functional, Mus musculus. The gist of the method:
(§3)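 In a soft-agar colony-forming assay, L1210 murine lymphocytic leukemia cells (4×10^4/mL) were exposed to drug continuously, with drug added to the final plating medium. That medium was RPMI 1640 with 10% fetal bovine serum, 1% penicillin-streptomycin and 0.3% agar. Read-out was percent survival of colony-forming cells, given as the mean of six values (three plates, two experiments).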

The test system of assay [13] is L1210. The assay can be described thus: The compound was evaluated for survival of L1210 cells, when compound was exposed for a period of […] 1X (10e -8)Mconc. The assay is classed as functional, Mus musculus. The procedure, abridged:
as §3

In assay [14] the test system is L1210. Description: The compound was evaluated for survival of L1210 cells, when compound was exposed for a period of […] 1X (10e -9)M conc. The assay is classed as functional, Mus musculus. The procedure, abridged: as §3
Assay [15] concerns L1210. The assay can be described thus: The compound was evaluated for survival of L1210 cells, when compound was exposed for a period of […] 5*(10e -8)M conc. The assay is classed as functional, Mus musculus. The gist of the method:
as §3

`CC1=C(N)C(=O)c2c(COC(N)=O)c3n(c2C1=O)CC(N)C3OP(=O)(O)OC[C@H]1O[C@@H](n2ccc(=O)[nH]c2=O)[C@H](O)[C@@H]1O` (some centres undefined): the Concentration worked out at 20 µg/mL in the assay on L1210 [1]; 20 µg/mL in the assay on L1210 [2]; 1 µg/mL in the assay with L1210 [3]; 1 µg/mL in the assay with L1210 [4]; 2.5 µg/mL in the assay on L1210 [5]; 8 µg/mL with L1210 [7]. The IC50 with L1210 [6] amounted to 13.3 µM.

For `CC1=C(N)C(=O)c2c(COC(N)=O)c3n(c2C1=O)CC(N)C3OP(=O)(O)OC[C@H]1O[C@@H](n2cc(F)c(=O)[nH]c2=O)C[C@@H]1O` (some centres undefined), the IC50 in the assay with L1210 [6] was 14 µM.

For `CO[C@@]12[C@H](COC(N)=O)C3=C(C(=O)C(C)=C(N)C3=O)N1C[C@@H]1N[C@@H]12.O=c1[nH]c(=O)n([C@H]2C[C@H](O)[C@@H](CO)O2)cc1F`, the Survival worked out at 1% in the assay with L1210 [8]; 48% with L1210 [9]; 100% in the assay with L1210 [10]; 2% with L1210 [11]; 3% with L1210 [12]; 70% with L1210 [13]. Besides, the Survival was found to be 84% with L1210 [14] and 42% in the assay on L1210 [15].

For the compound `CC1=C(N)C(=O)c2c(COC(N)=O)c3n(c2C1=O)CC(N)C3[18OH]` (centres undefined), the IC50 in the assay with L1210 [6] is 62 µM.

Take `O=c1[nH]c(=O)n([C@H]2C[C@H](O)[C@@H](CO)O2)cc1F` [FLOXURIDINE]: the Survival in the assay with L1210 [8] is on record as 92%; with L1210 [9] it was 94%; with L1210 [10], 98%; with L1210 [11], 89%; in the assay with L1210 [12], 62%; in the assay on L1210 [13] it was 76%. Moreover, the Survival was determined as 100% with L1210 [14] and 68% with L1210 [15].

In the case of `CO[C@@]12[C@H](COC(N)=O)C3=C(C(=O)C(C)=C(N)C3=O)N1C[C@@H]1N[C@@H]12` [MITOMYCIN], the IC50 with L1210 [6] was determined as 3.1 µM. Besides, the Survival is given as 1% with L1210 [8]; 52% in the assay with L1210 [9]; 89% with L1210 [10]; 2% in the assay on L1210 [11]; 7% with L1210 [12]; 100% in the assay on L1210 [13]. The figures for the Survival with L1210 [14] and in the assay with L1210 [15] were 98% and 73%, respectively.

The record behind these values is ChEMBL document CHEMBL1124179, “Nucleotide derivatives of 2,7-diaminomitosene” (1988).
